Measured values: ChEMBL document CHEMBL1153146, “Novel potent apoA-I peptide mimetics that stimulate cholesterol efflux and pre-beta particle formation in vitro” (Bioorg Med Chem Lett, 2010)
Values after ≈ are worked out from the molar mass of the structure shown. Non-standard residues stand in square brackets, D forms with d. Residues, ends and D or L forms follow the SMILES beside them. Aib = CC(C)(N)C(=O)O

Tests used:
[1] = Toxicity in human RBC assessed as minimum lytic concentration; assay type: cell-based; settings: erythrocyte
[2] = Toxicity in human RBC assessed as hemolysis; assay type: cell-based, Erythrocyte; settings: red blood cells (RBC)
Method in brief: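 Red blood cell lysis assay; cytotoxicity reported as IC50 in µM.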

RAW264.7 [3] = assay: Cytotoxicity against mouse RAW264.7 cells after 24 hrs by MTT assay; assay type: cell-based; settings: RAW264.7, 24 h
Method in brief: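 RAW macrophage cytotoxicity examined at peptide concentrations up to 160 µM.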

RAW264.7 [4] = assay: Induction of [3H]cholesterol efflux in mouse RAW264.7 cells at 100 uM after 24 hrs by scintillation counting; assay type: functional, cell-based
Plasma [5] = assay: Incorporation into HDL fraction in wild type mouse plasma at 0.25 mg/ml after 2 hrs by size exclusion chromatography analysis
RAW264.7 [6] = assay: Induction of [3H]cholesterol efflux in mouse RAW264.7 cells after 24 hrs by scintillation counting; assay type: functional, cell-based; settings: Mus musculus, RAW264.7; read-out: EC50
Method in brief: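 Cholesterol efflux from RAW macrophages; EC50 reported in µM as the mean of three experiments.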

Plasma [7] = assay: Increase in pre-beta-HDL level in human plasma after 1 hr by ELISA; assay type: functional, cell-free
Method in brief: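 Peptides were titrated into human plasma, with concentrations expressed in µg/ml, and pre-β-HDL was read out by ELISA using a pre-β antibody.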

RAW264.7 [8] = assay: Induction of [3H]cholesterol efflux in mouse RAW264.7 cells at 30 uM after 24 hrs by scintillation counting; assay type: functional, cell-based

## C[C@@H]1[C@H](O)[C@@H](C)/C=C/C=C/C=C/C=C/C=C/C=C/C=C/[C@H](O[C@@H]2O[C@H](C)[C@@H](O)[C@H](N)[C@@H]2O)C[C@@H]2O[C@](O)(C[C@@H](O)C[C@@H](O)[C@H](O)CC[C@@H](O)C[C@@H](O)CC(=O)O[C@H]1C)C[C@H](O)[C@H]2C(=O)O [AMPHOTERICIN B]
[1]
  MLC: 2 µg/mL (≈ 2.16 µM)

## CC(C)C[C@H](NC(=O)[C@H](C)NC(=O)[C@H](CCC(=O)O)NC(=O)[C@H](CC(C)C)NC(=O)C(C)(C)NC(=O)[C@H](CCC(=O)O)NC(=O)[C@H](CC(N)=O)NC(=O)[C@H](CC(C)C)NC(=O)[C@H](CCCCN)NC(=O)[C@H](CCC(=O)O)NC(=O)[C@H](CCCNC(=N)N)NC(=O)[C@H](Cc1ccccc1)NC(=O)[C@H](CCC(=O)O)NC(=O)[C@H](CC(=O)O)NC(=O)[C@H](CC(C)C)NC(=O)[C@@H](NC(=O)[C@@H]1CCCN1)C(C)C)C(=O)N[C@@H](CCCCN)C(=O)N[C@@H](CCC(N)=O)C(=O)N[C@@H](CCCCN)C(=O)N[C@@H](CC(C)C)C(=O)N[C@@H](CCCCN)C(=O)O (H-PVLDEFREKLNE[Aib]LEALKQKLK-OH)
[2]
  IC50: > 160 µM
RAW264.7 [3]
  IC50: > 160 µM
RAW264.7 [4]
  cholesterol efflux: 6%

## C=CCCCCC[C@H](NC(=O)[C@H](CCC(=O)O)NC(=O)[C@H](CC(N)=O)NC(=O)[C@H](CC(C)C)NC(=O)[C@H](CCCCN)NC(=O)[C@H](CCC(=O)O)NC(=O)[C@H](CCCNC(=N)N)NC(=O)[C@@H](CCCCC=C)NC(=O)[C@H](CCC(=O)O)NC(=O)[C@H](CC(=O)O)NC(=O)[C@H](CC(C)C)NC(=O)[C@@H](NC(=O)[C@@H]1CCCN1)C(C)C)C(=O)N[C@@H](CC(C)C)C(=O)N[C@@H](CCC(=O)O)C(=O)N[C@@H](C)C(=O)N[C@@H](CC(C)C)C(=O)N[C@@H](CCCCN)C(=O)N[C@@H](CCC(N)=O)C(=O)N[C@@H](CCCCN)C(=O)N[C@@H](CC(C)C)C(=O)N[C@@H](CCCCN)C(=O)O
Plasma [5]
  IC50: Active
RAW264.7 [6]
  EC50: 0.8 µM
[2]
  IC50: > 160 µM
RAW264.7 [3]
  IC50: > 160 µM
Plasma [7]
  IC50: Active

## O=C(N[C@H](CO)[C@H](O)c1ccc([N+](=O)[O-])cc1)C(Cl)Cl [CHLORAMPHENICOL]
[1]
  MLC: > 64 µg/mL

## C=CCCC[C@H](NC(=O)[C@H](CCC(=O)O)NC(=O)[C@H](CC(N)=O)NC(=O)[C@H](CC(C)C)NC(=O)[C@H](CCCC=C)NC(=O)[C@H](CCC(=O)O)NC(=O)[C@H](CCCNC(=N)N)NC(=O)[C@H](Cc1ccccc1)NC(=O)[C@H](CCC(=O)O)NC(=O)[C@H](CC(=O)O)NC(=O)[C@H](CC(C)C)NC(=O)[C@@H](NC(=O)[C@@H]1CCCN1)C(C)C)C(=O)N[C@@H](CC(C)C)C(=O)N[C@@H](CCC(=O)O)C(=O)N[C@@H](C)C(=O)N[C@@H](CC(C)C)C(=O)N[C@@H](CCCCN)C(=O)N[C@@H](CCC(N)=O)C(=O)N[C@@H](CCCCN)C(=O)N[C@@H](CC(C)C)C(=O)N[C@@H](CCCCN)C(=O)O
RAW264.7 [8]
  cholesterol efflux: 7%
[2]
  IC50: > 160 µM
RAW264.7 [3]
  IC50: > 160 µM
